Source: ChEMBL document CHEMBL3739385, “Stelleralides D-J and Anti-HIV Daphnane Diterpenes from Stellera chamaejasme” (J Nat Prod, 2015)

How the values were obtained:
[1] = Selectivity index, ratio of CC50 for human MT4 cells to EC50 for HIV-1 NL4-3 infected in MT4 cells; format: toxicity, cell-based; conditions: read-out: Ratio CC50/EC50
MT4 = experiment: Cytotoxicity against human MT4 cells by cellTiterGlo assay; format: cell-based
Summary of the method: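 MT4 cells are cultured in parallel with the antiviral assay and treated with compounds. Viability is read with CellTiter-Glo luminescent reagent, which quantifies ATP in metabolically active cells. CC50, the concentration reducing viable cells by 50%, is calculated from the dose-response curve.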

[2] = tested on: Human immunodeficiency virus 1; experiment: Antiviral activity against HIV-1 NL4-3 infected in MT4 cells assessed as viral replication measured on day 4 post infection by ELISA; format: functional, organism-based; conditions: Human immunodeficiency virus 1, NL4-3, MT4, 96 h
Summary of the method: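 HIV-1 NL4-3 at MOI 0.001 infects MT4 cells in the presence of graded compound concentrations. Fresh medium with compound is added 48 h after infection to keep the cells growing. On day 4 post-infection, replication is read by p24 ELISA.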

Row | Compound | selectivity ratio [1] | CC50 (MT4) [nM] | EC50 [2] [nM]
1 | C=C(C)[C@]12C[C@@H](C)[C@@]34O[C@](CCCCCCCCC)(O[C@@H]1[C@@H]3[C@@H]1O[C@]1(CO)[C@@H](O)[C@]1(O)C(=O)C(C)=C[C@H]14)O2 [SIMPLEXIN] | ≥ 400 | ≥ 18800 | 47
2 | C=C(C)[C@@]12OC3(/C=C/C=C/CCCCCCCCCC)O[C@@H]1[C@@H]1[C@@H]4O[C@]4(CO)[C@@H](O)[C@]4(O)C(=O)C(C)=C[C@H]4[C@@]1(O3)[C@H](C)[C@H]2O | ≥ 135 | ≥ 16300 | 120
3 | C=C(C)[C@]12C[C@@H](COC(=O)c3ccccc3)[C@@]34OC5(CCCCCCC[C@@H](C)[C@H]6[C@H](C)C(=O)[C@@](O)([C@H](O)[C@@]7(CO)O[C@H]7[C@H]3[C@H]1O5)[C@@H]64)O2 | ≥ 318 | ≥ 15300 | 48
4 | C=C(C)[C@]12C[C@@H](COC(=O)c3ccccc3)[C@]34OC5(CCCCCCC[C@H](C)[C@@H]6[C@@H]3[C@]3(O[C@]6(C)OC3=O)[C@H](O)[C@@]3(COC(=O)CCCCCCC/C=C\C/C=C\CCCCC)O[C@H]3[C@H]4[C@H]1O5)O2 | ≥ 1 | ≥ 10800 | 6710
5 | C=C(C)[C@]12C[C@@H](C)[C@@]34O[C@](/C=C/C=C/CCCCCCCCC)(O[C@@H]1[C@@H]3[C@@H]1O[C@]1(CO)[C@@H](O)[C@]1(O)C(=O)C(C)=C[C@H]14)O2 | ≥ 5380 | ≥ 14000 | 2.6
6 | C=C(C)[C@]1(O)C[C@@H](C)[C@@]2(O)[C@H]([C@H]1OC(=O)/C=C/C=C/CCCCCCCCC)[C@H](O)[C@@](O)(CO)[C@@H](O)[C@]1(O)C(=O)C(C)=C[C@H]12 | ≥ 100 | ≥ 4400 | 44
7 | C=C(C)[C@]12C[C@@H](C)[C@@]34OC(/C=C/C=C/CCCCCCCCCC)(O[C@@H]1[C@@H]3[C@@H]1O[C@]1(CO)[C@@H](O)[C@]1(O)C(=O)C(C)=C[C@H]14)O2 | ≥ 1280 | ≥ 16700 | 13
8 | Cc1cn([C@H]2C[C@H](N=[N+]=[N-])[C@@H](CO)O2)c(=O)[nH]c1=O [ZIDOVUDINE] | – | ≥ 3740 | –
9 | C=C(C)[C@]12C[C@@H](C)[C@@]34OC5(CCCCCCC[C@@H](C)[C@H]6[C@H](C)[C@H](OC(=O)c7ccccc7)[C@@](O)([C@H](O)[C@@]7(CO)O[C@H]7[C@H]3[C@H]1O5)[C@@H]64)O2 | ≥ 14300 | ≥ 15700 | 1.1
10 | C=C(C)[C@]12C[C@@H](COC(=O)c3ccccc3)[C@]34OC5(CCCCCCC[C@H](C)[C@@H]6[C@@H]3[C@]3(O[C@]6(C)OC3=O)[C@H](O)[C@@]3(COC(=O)CCCCCCCCCCCCCCC)O[C@H]3[C@H]4[C@H]1O5)O2 | ≥ 18 | ≥ 11100 | 590
11 | C=C(C)[C@@]12O[C@@]3(/C=C/C=C/CCCCCCCCC)O[C@@H]1[C@@H]1[C@@H]4O[C@]4(CO)[C@@H](O)[C@]4(O)C(=O)C(C)=C[C@H]4[C@@]1(O3)[C@H](C)[C@H]2OC(C)=O | ≥ 1300 | ≥ 15600 | 12
12 | C=C(C)[C@@]12OC3(/C=C/C=C/CCCCCCCCCC)O[C@@H]1[C@@H]1[C@@H]4O[C@]4(CO)[C@@H](O)[C@]4(O)C(=O)C(C)=C[C@H]4[C@@]1(O3)[C@H](C)[C@H]2OC(C)=O | ≥ 392 | ≥ 15300 | 39
13 | C=C(C)[C@]12C[C@@H](COC(=O)c3ccccc3)[C@@]34OC5(O[C@@H]1[C@@H]3[C@@H]1O[C@]1(COC(=O)c1ccccc1)[C@@H](O)[C@@]1(O)[C@H]4[C@H]([C@H](C)[C@@H]1O)[C@H](C)CCCCCC[C@H]5O)O2 | ≥ 13200 | ≥ 12900 | 0.98
14 | C=C(C)[C@]12C[C@@H](C)[C@]34O[C@]5(CCCCCCC[C@H](C)[C@@H]6[C@@H]3[C@]3(O[C@]6(C)OC3=O)[C@H](O)[C@@]3(CO)O[C@H]3[C@H]4[C@H]1O5)O2 | ≥ 16 | ≥ 18300 | 1120
15 | C=C(C)[C@]12C[C@@H](COC(=O)c3ccccc3)[C@@]34OC5(O[C@@H]1[C@@H]3[C@@H]1O[C@]1(CO)[C@@H](O)[C@@]1(O)[C@H]4[C@H]([C@H](C)[C@@H]1OC(=O)c1ccccc1)[C@H](C)C[C@@H](OC(=O)c1ccccc1)CCCC[C@H]5O)O2 | ≥ 15300 | ≥ 11200 | 0.73
16 | C=C(C)[C@]12C[C@@H](COC(=O)c3ccccc3)[C@]34OC5(CCCCCCC[C@H](C)[C@@H]6[C@@H]3[C@]3(O[C@]6(C)OC3=O)[C@H](O)[C@@]3(CO)O[C@H]3[C@H]4[C@H]1O5)O2 | ≥ 41 | ≥ 13800 | 330
17 | C=C(C)[C@]12C[C@@H](COC(=O)c3ccccc3)[C@@]34OC5(O[C@@H]1[C@@H]3[C@@H]1O[C@]1(CO)[C@@H](O)[C@@]1(O)[C@H]4[C@H]([C@H](C)[C@@H]1OC(=O)c1ccccc1)[C@H](C)CCCCCC[C@H]5O)O2 | ≥ 21500 | ≥ 1290 | 0.06
18 | C=C(C)[C@]12C[C@@H](COC(C)=O)[C@@]34OC5(O[C@@H]1[C@@H]3[C@@H]1O[C@]1(CO)[C@@H](O)[C@@]1(O)[C@H]4[C@H]([C@H](C)[C@@H]1OC(=O)c1ccccc1)[C@H](C)C[C@@H](OC(=O)c1ccccc1)CCCC[C@H]5O)O2 | ≥ 12900 | ≥ 12000 | 0.93
19 | C=C(C)[C@]1(O)C[C@@H](C)[C@@]2(O)[C@H]([C@H]1OC(=O)/C=C/C=C/CCCCCCCCC)[C@@H]1O[C@]1(CO)[C@@H](O)[C@]1(O)C(=O)C(C)=C[C@H]12 | ≥ 281 | ≥ 16600 | 59
20 | C=C(C)[C@@]1(O)[C@H](OC(=O)/C=C/C=C/CCCCCCCCC)[C@@H]2[C@@H]3O[C@]3(CO)[C@@H](O)[C@]3(O)C(=O)C(C)=C[C@H]3[C@@]2(O)[C@H](C)[C@H]1OC(C)=O | ≥ 345 | ≥ 15200 | 44
